This note sets out measurements from ChEMBL document CHEMBL1137338, “Effects of substitution on 9-(3-bromo-4-fluorophenyl)-5,9-dihydro-3H,4H-2,6-dioxa-4- azacyclopenta[b]naphthalene-1,8-dione, a dihydropyridine ATP-sensitive potassium channel opener” (J Med Chem, 2006).

Assay [1] addresses Sulfonylurea receptor 2, Kir6.2 (Homo sapiens) (UniProt Q14654+O60706). In words: Ability to open human urinary bladder Kir6.2 containing SUR2B in Ltk cells by FLIPR assay relative to P1075. The format is functional, cell-based. Put shortly: (§1)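 Ltk- cells stably transfected with the Kir6.2/SUR2B exon 17- splice variant. Membrane potential was followed with DiBAC dye in a 96-well cell-based kinetic fluorescence (FLIPR) assay. The highest concentration tested was 10 µM. Each compound's maximal fluorescence response was expressed as % of the response to the reference opener.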

For assay [2], the target named is Sulfonylurea receptor 2, Kir6.2 (Homo sapiens, UniProt O60706+Q14654). In words: Ability to open human urinary bladder Kir6.2 channel containing SUR2B in Ltk cells by FLIPR assay. In kind it is functional, cell-based. Put shortly:
as §1

Chain of Sulfonylurea receptor 2, Kir6.2 (Q14654 whole entry): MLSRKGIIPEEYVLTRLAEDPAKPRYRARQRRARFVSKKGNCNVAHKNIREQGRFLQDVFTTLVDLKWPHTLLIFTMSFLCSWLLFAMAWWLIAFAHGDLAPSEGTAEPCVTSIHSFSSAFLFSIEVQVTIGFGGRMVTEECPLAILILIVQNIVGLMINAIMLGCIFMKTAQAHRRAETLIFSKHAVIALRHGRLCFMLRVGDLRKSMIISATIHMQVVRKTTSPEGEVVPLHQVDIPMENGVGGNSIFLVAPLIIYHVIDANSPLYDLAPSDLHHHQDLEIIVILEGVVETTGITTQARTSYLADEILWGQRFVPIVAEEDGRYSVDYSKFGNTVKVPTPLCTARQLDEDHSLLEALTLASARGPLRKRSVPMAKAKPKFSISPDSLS
Chain of Sulfonylurea receptor 2, Kir6.2 (O60706 whole entry): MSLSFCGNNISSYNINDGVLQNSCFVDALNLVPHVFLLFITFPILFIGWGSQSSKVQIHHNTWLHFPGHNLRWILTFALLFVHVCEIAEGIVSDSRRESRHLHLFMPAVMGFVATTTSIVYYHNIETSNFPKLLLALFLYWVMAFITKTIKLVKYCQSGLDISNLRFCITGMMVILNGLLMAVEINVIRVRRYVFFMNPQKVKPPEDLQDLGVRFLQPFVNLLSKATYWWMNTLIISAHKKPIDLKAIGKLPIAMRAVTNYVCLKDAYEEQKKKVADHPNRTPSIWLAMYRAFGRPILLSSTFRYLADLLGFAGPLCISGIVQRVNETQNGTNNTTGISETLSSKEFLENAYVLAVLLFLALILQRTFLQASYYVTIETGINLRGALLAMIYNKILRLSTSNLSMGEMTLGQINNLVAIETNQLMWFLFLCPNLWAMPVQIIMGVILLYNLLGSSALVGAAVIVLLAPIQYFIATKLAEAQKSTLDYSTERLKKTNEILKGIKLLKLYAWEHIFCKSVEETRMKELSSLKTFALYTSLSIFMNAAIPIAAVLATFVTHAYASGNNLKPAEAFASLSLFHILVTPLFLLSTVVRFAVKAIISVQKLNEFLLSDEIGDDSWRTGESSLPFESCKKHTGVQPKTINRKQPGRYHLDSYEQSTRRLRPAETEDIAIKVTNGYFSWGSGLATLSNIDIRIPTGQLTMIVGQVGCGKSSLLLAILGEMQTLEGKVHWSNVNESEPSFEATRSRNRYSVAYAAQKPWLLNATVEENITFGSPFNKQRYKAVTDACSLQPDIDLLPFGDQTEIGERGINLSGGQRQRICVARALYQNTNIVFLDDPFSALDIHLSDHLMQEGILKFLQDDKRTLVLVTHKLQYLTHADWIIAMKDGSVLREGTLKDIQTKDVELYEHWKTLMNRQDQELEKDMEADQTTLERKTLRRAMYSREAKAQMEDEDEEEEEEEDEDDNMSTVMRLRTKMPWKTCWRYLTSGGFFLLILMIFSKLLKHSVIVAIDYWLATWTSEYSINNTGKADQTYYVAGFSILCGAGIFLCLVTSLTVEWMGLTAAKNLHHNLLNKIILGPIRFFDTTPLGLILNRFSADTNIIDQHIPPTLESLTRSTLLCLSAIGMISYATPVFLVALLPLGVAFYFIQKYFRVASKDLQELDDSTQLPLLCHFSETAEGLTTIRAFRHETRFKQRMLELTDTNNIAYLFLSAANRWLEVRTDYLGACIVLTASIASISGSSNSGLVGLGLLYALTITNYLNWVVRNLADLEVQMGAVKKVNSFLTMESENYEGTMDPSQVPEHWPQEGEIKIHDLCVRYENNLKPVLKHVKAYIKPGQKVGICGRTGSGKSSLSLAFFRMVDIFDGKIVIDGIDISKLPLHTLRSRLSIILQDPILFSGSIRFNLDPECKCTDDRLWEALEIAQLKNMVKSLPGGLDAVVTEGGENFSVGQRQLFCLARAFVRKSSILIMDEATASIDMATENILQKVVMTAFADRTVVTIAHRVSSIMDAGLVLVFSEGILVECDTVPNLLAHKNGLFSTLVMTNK

As to `C[C@@H]1OCC2=C(C1=O)[C@@H](c1ccc(F)c(Br)c1)C1=C(O)OCC1=N2` (stereo in doubt; 7b) [listing 1 of 2 here], in assay [1], the Efficacy was determined as 94%.
Still for that read-out and setting: for `CC[C@H]1OCC(O)=C2C1=NC1=C(C(=O)COC1)[C@H]2c1ccc(F)c(Cl)c1` (stereo in doubt; 72a) the value was 66%; for `CCC[C@H]1OC(O)=C2C1=NC1=C(C(=O)COC1)[C@H]2c1ccc(C)c(Br)c1` (stereo in doubt; 46b), 87%.
Take `CCC[C@H]1OC(O)=C2C1=NC1=C(C(=O)COC1)[C@H]2c1ccc(Cl)c(Cl)c1` (stereo in doubt; 42a): the Efficacy in assay [1] was 87%.
On the same count and under the same terms, for `CC[C@H]1OC(O)=C2C1=NC1=C(C(=O)COC1(C)C)[C@H]2c1ccc(F)c(Br)c1` (racemic) the value was 48%; for `CCC[C@@H]1OC(O)=C2C1=NC1=C(C(=O)COC1)[C@H]2c1ccc(F)c(Br)c1` (racemic), 90%; for `CC[C@@H]1OCC(O)=C2C1=NC1=C(C(=O)COC1)[C@H]2c1ccc(F)c(Br)c1` (stereo in doubt; 70b), 94%.
Still for that read-out and setting: for `O=C1COCC2=C1C(c1ccc(F)c(Br)c1)C1=C(O)OCC1=N2` (stereo in doubt; 6) the value was 92%; for `CC[C@H]1OCC(O)=C2C1=NC1=C(C(=O)COC1)[C@H]2c1ccc(Cl)c(Br)c1` (stereo in doubt; 75b), 54%; for `C[C@H]1OC(O)=C2C1=NC1=C(C(=O)COC1)[C@H]2c1ccc(F)c(Br)c1` (racemic), 75%.
In turn, `C[C@@H]1OCC2=C(C1=O)[C@@H](c1ccc(F)c(Br)c1)C1=C(O)OCC1=N2` (racemic) showed an Efficacy in assay [1] of 81%.
In the case of `CC[C@H]1OC(O)=C2C1=NC1=C(C(=O)C(C)(C)OC1)[C@H]2c1ccc(F)c(Br)c1` (stereo in doubt; 36a), the Efficacy in assay [1] was determined as 89%.
On the same count and under the same terms, for `CCCC[C@H]1OC(O)=C2C1=NC1=C(C(=O)COC1)[C@H]2c1ccc(F)c(Br)c1` (stereo in doubt; 29a) the value was 62%; for `CCC[C@H]1OC(O)=C2C1=NC1=C(C(=O)COC1)[C@H]2c1ccc(F)c(Cl)c1` (stereo in doubt; 39a), 74%; for `CCC[C@@H]1OC(O)=C2C1=NC1=C(C(=O)COC1)[C@H]2c1ccc(F)c(Br)c1` (stereo in doubt; 22b), 66%.
Take `CC[C@@H]1OC(O)=C2C1=NC1=C(C(=O)COC1)[C@H]2c1ccc(F)c(Br)c1` (stereo in doubt; 20b): the Efficacy in assay [1] worked out at 85%.
`CC[C@@H]1OCC(O)=C2C1=NC1=C(C(=O)COC1)[C@H]2c1ccc(F)c(Br)c1` (racemic) registered an Efficacy in assay [1] of 60%.
The same measure, in the same setting: for `CCC[C@H]1OC(O)=C2C1=NC1=C(C(=O)COC1)[C@H]2c1ccc(Cl)c(Cl)c1` (racemic) the value was 95%.
On the same count and under the same terms, for `C[C@@H]1OC(O)=C2C1=NC1=C(C(=O)COC1)[C@H]2c1ccc(F)c(Br)c1` (racemic) the value was 100%; for `CCC[C@H]1OC(O)=C2C1=NC1=C(C(=O)COC1)[C@H]2c1ccc(Cl)c(Br)c1` (stereo in doubt; 43a), 90%.
The same measure, in the same setting: for `CCC[C@H]1OC(O)=C2C1=NC1=C(C(=O)COC1)[C@H]2c1ccc(Br)c(Cl)c1` (stereo in doubt; 44b) the value was 92%.
In assay [1], `CC1(C)OCC2=C(C1=O)C(c1ccc(F)c(Br)c1)C1=C(O)OCC1=N2` (stereo in doubt; 9) yielded an Efficacy of 86%.
The same measure, in the same setting: for `CC[C@H]1OCC(O)=C2C1=NC1=C(C(=O)COC1)[C@H]2c1ccc(Br)c(Br)c1` (stereo in doubt; 77a) the value was 120%; for `CC[C@@H]1OC(O)=C2C1=NC1=C(C(=O)COC1)[C@H]2c1ccc(F)c(Br)c1` (stereo in doubt; 20a), 101%.
Same read-out and setting: for `CC[C@H]1OCC(O)=C2C1=NC1=C(C(=O)COC1)[C@H]2c1ccc(F)c(I)c1` (racemic) the value was 47%; for `CC[C@H]1OC(O)=C2C1=NC1=C(C(=O)C(C)(C)OC1)[C@H]2c1ccc(F)c(Br)c1` (racemic), 70%; for `CC1(C)OCC2=C(C1=O)C(c1ccc(F)c(Br)c1)C1=C(O)OCC1=N2` (single isomer, unassigned; (+)), 104%.
Take `CCC[C@H]1OC(O)=C2C1=NC1=C(C(=O)COC1)[C@H]2c1ccc(Cl)c(Br)c1` (racemic): the Efficacy in assay [1] came out at 120%.
In assay [1], `C[C@@H]1OCC2=C(C1=O)[C@H](c1ccc(F)c(Br)c1)C1=C(O)OCC1=N2` (racemic) came in with an Efficacy of 104%.
Same read-out and setting: for `CCC[C@H]1OC(O)=C2C1=NC1=C(C(=O)COC1)[C@H]2c1ccc(Br)c(Br)c1` (stereo in doubt; 45a) [listing 1 of 2 here] the value was 104%; for `CC[C@H]1OCC(O)=C2C1=NC1=C(C(=O)COC1)[C@H]2c1ccc(F)c(I)c1` (stereo in doubt; 73a) [listing 1 of 2 here], 69%.
The same measure, in the same setting: for `CC[C@H]1OCC(O)=C2C1=NC1=C(C(=O)COC1)[C@H]2c1ccc(Br)c(Cl)c1` (stereo in doubt; 76a) the value was 76%; for `CCC[C@H]1OC(O)=C2C1=NC1=C(C(=O)COC1)[C@H]2c1ccc(F)c(Br)c1` (stereo in doubt; 23a) [listing 1 of 2 here], 75%.
Still for that read-out and setting: for `CC[C@H]1OCC(O)=C2C1=NC1=C(C(=O)COC1)[C@H]2c1ccc(Br)c(Br)c1` (racemic) [listing 1 of 2 here] the value was 76%; for `CCCC[C@H]1OC(O)=C2C1=NC1=C(C(=O)COC1)[C@H]2c1ccc(F)c(Br)c1` (racemic), 61%.
In assay [1], `CCC[C@H]1OC(O)=C2C1=NC1=C(C(=O)COC1)[C@H]2c1ccc(F)c(I)c1` (racemic) returned an Efficacy of 105%.
Still for that read-out and setting: for `CC[C@H]1OCC(O)=C2C1=NC1=C(C(=O)COC1)[C@H]2c1ccc(F)c(I)c1` (stereo in doubt; 73b) the value was 53%; for `CC[C@H]1OCC(O)=C2C1=NC1=C(C(=O)COC1)[C@H]2c1ccc(Br)c(Cl)c1` (racemic), 46%; for `CCC[C@H]1OC(O)=C2C1=NC1=C(C(=O)COC1)[C@H]2c1ccc(C)c(Br)c1` (stereo in doubt; 46a) [listing 1 of 2 here], 81%.
Still for that read-out and setting: for `CC[C@H]1OCC(O)=C2C1=NC1=C(C(=O)COC1)[C@H]2c1ccc(Cl)c(Br)c1` (stereo in doubt; 75a) the value was 89%; for `COC[C@H]1OC(O)=C2C1=NC1=C(C(=O)COC1)[C@H]2c1ccc(F)c(Br)c1` (stereo in doubt; 25a), 95%.
On the same count and under the same terms, for `CC[C@H]1OC(O)=C2C1=NC1=C(C(=O)COC1(C)C)[C@H]2c1ccc(F)c(Br)c1` (stereo in doubt; 38a) the value was 77%; for `CC[C@@H]1OC(O)=C2C1=NC1=C(C(=O)COC1)[C@H]2c1ccc(F)c(Br)c1` (racemic), 74%; for `CCC[C@H]1OC(O)=C2C1=NC1=C(C(=O)COC1)[C@H]2c1ccc(Br)c(Cl)c1` (stereo in doubt; 44a), 121%.
For `CCC[C@H]1OC(O)=C2C1=NC1=C(C(=O)COC1)[C@H]2c1ccc(Cl)c(Cl)c1` (stereo in doubt; 42b), the Efficacy in assay [1] was determined as 62%.
`CC[C@H]1OCC(O)=C2C1=NC1=C(C(=O)COC1)[C@H]2c1ccc(C)c(Br)c1` (stereo in doubt; 78a) registered an Efficacy in assay [1] of 94%.
In turn, `CCC[C@H]1OC(O)=C2C1=NC1=C(C(=O)COC1)[C@H]2c1ccc(Br)c(Cl)c1` (racemic) displayed an Efficacy in assay [1] of 97%.
Same read-out and setting: for `CC(C)C[C@H]1OC(O)=C2C1=NC1=C(C(=O)COC1)[C@H]2c1ccc(F)c(Br)c1` (stereo in doubt; 31a) the value was 66%; for `CCC[C@H]1OC(O)=C2C1=NC1=C(C(=O)COC1)[C@H]2c1ccc(F)c(Cl)c1` (racemic) [listing 1 of 2 here], 42%; for `CCC[C@H]1OC(O)=C2C1=NC1=C(C(=O)COC1)[C@H]2c1ccc(Br)c(Br)c1` (stereo in doubt; 45b), 108%.
As to `CCC[C@H]1OC(O)=C2C1=NC1=C(C(=O)COC1)[C@H]2c1ccc(F)c(I)c1` (stereo in doubt; 41a), the Efficacy in assay [1] is 81%.
The compound `CCC[C@H]1OC(O)=C2C1=NC1=C(C(=O)COC1)[C@H]2c1ccc(Br)c(Br)c1` (racemic) registered an Efficacy in assay [1] of 119%.
`CCC[C@H]1OC(O)=C2C1=NC1=C(C(=O)COC1)[C@H]2c1ccc(C)c(Br)c1` (racemic) displayed an Efficacy in assay [1] of 104%.
On the same count and under the same terms, for `CC[C@H]1OCC(O)=C2C1=NC1=C(C(=O)COC1)[C@H]2c1ccc(C)c(Br)c1` (racemic) the value was 70%.
For the compound `COC[C@H]1OC(O)=C2C1=NC1=C(C(=O)COC1)[C@H]2c1ccc(F)c(Br)c1` (stereo in doubt; 25b), in assay [2], the EC50 is 22.9 nM.
Same read-out and setting: for `C[C@@H]1OCC2=C(C1=O)[C@@H](c1ccc(F)c(Br)c1)C1=C(O)OCC1=N2` (stereo in doubt; 7b) [listing 2 of 2 here] the value was 513 nM.
In assay [2], `CC[C@H]1OCC(O)=C2C1=NC1=C(C(=O)COC1)[C@H]2c1ccc(Br)c(Br)c1` (racemic) [listing 2 of 2 here] gave a concentration giving a half-maximal response (EC50) of 135 nM.
Turning to `CCC[C@H]1OC(O)=C2C1=NC1=C(C(=O)COC1)[C@H]2c1ccc(F)c(Cl)c1` (racemic) [listing 2 of 2 here], the EC50 in assay [2] was 67.6 nM.
Take `C[C@@H]1OC(O)=C2C1=NC1=C(C(=O)COC1)[C@H]2c1ccc(F)c(Br)c1` (stereo in doubt; 17b): the EC50 in assay [2] was 51.3 nM.
Take `CCC[C@H]1OC(O)=C2C1=NC1=C(C(=O)COC1)[C@H]2c1ccc(Br)c(Br)c1` (stereo in doubt; 45a) [listing 2 of 2 here]: the concentration giving a half-maximal response (EC50) in assay [2] is 1150 nM.
Regarding `CC[C@H]1OCC(O)=C2C1=NC1=C(C(=O)COC1)[C@H]2c1ccc(F)c(I)c1` (stereo in doubt; 73a) [listing 2 of 2 here], the EC50 in assay [2] was 1290 nM.
The same measure, in the same setting: for `C[C@H]1OC(O)=C2C1=NC1=C(C(=O)COC1)[C@H]2c1ccc(F)c(Br)c1` (stereo in doubt; 18a) the value was 64.6 nM.
On the same count and under the same terms, for `CCC[C@H]1OC(O)=C2C1=NC1=C(C(=O)COC1)[C@H]2c1ccc(C)c(Br)c1` (stereo in doubt; 46a) [listing 2 of 2 here] the value was 3470 nM; for `CCC[C@H]1OC(O)=C2C1=NC1=C(C(=O)COC1)[C@H]2c1ccc(F)c(Br)c1` (stereo in doubt; 23a) [listing 2 of 2 here], 3240 nM.
